Assay results of several laboratories.
Protocols differ between the studies behind these lines.

With `O=C1O[C@H]([C@@H](O)CO)C(O)=C1O` the inhibition was 38.9% (DPPH scavenging; 12.5 µg/mL).
`Oc1ccc(Br)cc1C=NCCN1CCOCC1` has an inhibition of 28.6% (DPPH scavenging; absorbance; 120 µM).
With `CNC(=O)c1cc(Oc2ccc(NC(=O)Nc3ccc(Cl)c(C(F)(F)F)c3)cc2)ccn1` the MIC was greater than 100 µM (Salmonella; microbial growth; clinical isolate).
The inhibition of `COc1cc(C=Cc2cc(-c3ccccc3)nc(O)n2)ccc1O` is reported as 61.6% (DPPH scavenging; 50 µg/mL).
For `O=S(=O)(Nc1nccs1)c1ccc(N=NN(O)c2ccccc2)cc1`, the inhibition was 24.1% (DPPH scavenging; absorbance; 20 µg/mL).
With `C[C@@H](O)[C@H]1C(=O)N2C(C(=O)O)=C(S[C@@H]3CN[C@H](C(=O)N(C)C)C3)[C@H](C)[C@H]12` the MIC was 32 mg/L (Serratia fonticola; microbial growth; broth dilution; clinical isolate).
`CN(O)N=Nc1ccc(S(=O)(=O)Nc2nccs2)cc1` has an inhibition of 16.4% (DPPH scavenging; absorbance; 120 µg/mL).
For `O=C1O[C@H]([C@@H](O)CO)C(O)=C1O`, the inhibition was 53.7% (DPPH scavenging; absorbance; 80 µM).
`CCCN(O)N=Nc1ccc(S(=O)(=O)Nc2cc(C)on2)cc1` has an inhibition of 27.6% (DPPH scavenging; absorbance; 300 µg/mL).
`COc1cc(-c2ccc(-c3ccc(C(=N)N)nc3)s2)cc(OC)c1OC` has a GI50 of 5.2 µM (NCI/ADR-RES; cell growth or viability; SRB).
With `CCN(O)N=Nc1ccc(S(=O)(=O)Nc2nccs2)cc1` the inhibition was 6.63% (DPPH scavenging; absorbance; 20 µg/mL).
`COc1cc(C=CC(=O)CC(c2ccc(N(C)C)cc2)n2ccnc2)ccc1O` (stereo not drawn) gave an inhibition of 42.7% (DPPH scavenging; 12.5 µg/mL).
